Hits are enriched below; roughly 3.1% of the tested compounds scored in any of these assays.
Ecoli rRNA inh – reduced GFP signal of wild-type E. coli, primary screen, bacterial rRNA inhibitor project, GFP/RFP fluorescence, OD600, single point | E. coli WT GFP vs humanized-ribosome RFP mutants, 24 h; stronger effect = lower value; DMSO median 0, no signal -100 | GFP signal change (wild-type ribosome), % (test concentration not listed) | 350,000 compounds, 1.6% hits;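 active means significant combined selectivity score with lowered wild-type GFP, culture density cut under 30%, mutant RFP and density less affected; inactive means any of these conditions unmet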
E-sel inducer – E-selectin induction in HUVECs, primary screen, imaging, HUVEC, immunofluorescence imaging, single point; P16581; normalized: neutral wells 0, TNF-alpha wells 100; 260,000 compounds, 0.37% hits; activation, % at 7.58 µM;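 active means mean E-selectin-positive cell signal at least 10% of the positive control, reached in at least 60% of replicates, without over 20% cell loss; inconclusive means no rule given, readout overlaps actives, possibly toxicity-flagged; inactive means the rest, including those meeting only one limit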
Target sequence (P16581 whole entry, looked up): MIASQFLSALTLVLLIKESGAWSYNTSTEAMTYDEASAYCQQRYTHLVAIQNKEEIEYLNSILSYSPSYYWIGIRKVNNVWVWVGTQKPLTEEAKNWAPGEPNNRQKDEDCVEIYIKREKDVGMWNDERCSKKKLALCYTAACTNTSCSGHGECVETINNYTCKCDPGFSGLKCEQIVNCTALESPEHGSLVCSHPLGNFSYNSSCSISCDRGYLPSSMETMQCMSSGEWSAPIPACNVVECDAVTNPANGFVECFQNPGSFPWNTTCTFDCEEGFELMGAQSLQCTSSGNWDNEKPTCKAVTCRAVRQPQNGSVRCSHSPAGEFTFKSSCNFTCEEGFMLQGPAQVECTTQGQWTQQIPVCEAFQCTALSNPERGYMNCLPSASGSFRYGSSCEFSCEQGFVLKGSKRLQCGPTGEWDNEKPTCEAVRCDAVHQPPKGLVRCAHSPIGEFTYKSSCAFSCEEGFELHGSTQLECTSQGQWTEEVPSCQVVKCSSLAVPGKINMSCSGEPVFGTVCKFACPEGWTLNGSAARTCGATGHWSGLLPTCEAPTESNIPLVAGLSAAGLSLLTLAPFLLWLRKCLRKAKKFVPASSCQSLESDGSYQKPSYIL
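material = human umbilical vein endothelial cells (HUVEC), E-selectin induction | quantity = 3,000 cells/well | medium = EGM-2 growth medium on 0.1% gelatin-coated wells | technique = immunofluorescence imaging | read-out basis = % PE-positive cells | control set = TNF-alpha positive control, DMSO neutral control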
Cneo AK release – Cryptococcus neoformans cell lysis inducers, primary screen, AK release luminescence, single concentration; C. neoformans lysis, adenylate kinase release luminescence, 4 h; normalised: neutral wells 0, clomiphene wells 100; lysis activity, % at 15 µM; 360,000 compounds, 0.2% hits; AID 651654, 2012;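 active means mean lysis activity across replicates of at least 80%, whatever share of replicates individually reach that level; inactive means mean lysis activity below 80%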
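Signal: Adenylate kinase release luminescence | Assay system: Log-phase Cryptococcus neoformans yeast cells | Input: Cells at 5 × 10^6 per mL | Buffer or medium: Fresh YPD growth medium | Compound: Single dose | Schedule: Static 4 h at 37 °C with compound, 1 h detection | Controls: Clomiphene | Read-out: Luminescence rise reflecting yeast cell lysis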
miR-122 sensor – miR-122 Renilla sensor signal increase in Huh7, primary screen, miR-122 inhibitor project, cell-based, single point, plate reader. Huh7 miR-122 Renilla luciferase sensor, 48 h; neutral wells = 0, positive control = 100. activation (reporter increase), % at 12.5 µM. 340,000 compounds, 0.3% hits. AID 602342, 2012;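 active means mean replicate activation score at least 90 and every replicate individually at or above 90; inconclusive means only one of the two criteria met; inactive means neither criterion met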;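 further: higher luciferase means less miR-122 activity so hits act as miR-122 inhibitors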
DENV2 CPE rescue – inhibitors of DENV2 cytopathic effect, primary screen, cell-based, plate reader, single concentration; 350,000 compounds, 1.7% hits; DENV2-infected cells, cytopathic effect rescue; CPE inhibition, % at 9.99 µM; AID 651640, 2012; in the data active means CPE inhibition above about 20%, passing the limit was not always enough; inconclusive means no clear call, values can overlap the other calls; tested in BHK-21 cells;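 further: 0% = median of neutral control wells and 100% = median of positive control wells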
An asterisk follows results filed as active; ? = inconclusive; nt = not tested or not shown; [ ] = dose if it differs, or a comment.

SMILES | Ecoli rRNA inh | E-sel inducer | Cneo AK release | miR-122 sensor | DENV2 CPE rescue
COC(=O)[C@H]1[C@H](CO)[C@H]2Cn3c(ccc(C4=CCCCC4)c3=O)[C@@H]1N2CC1CCCCC1 | -26 | -1 | nt | nt | -7
CN1C(=O)C(=Cc2cn(CC#N)c3ccccc23)C(=O)N(C)C1=O | 17 | 0 | -2 | nt | 5
COC(=O)C1=C(c2cccc(OCc3ccccc3)c2)C[C@@H]2CC[C@H]1N2C(=O)NCc1ccc(Cl)cc1 | 19 | 0 | 2 | nt | 25*
O=C(NCc1cccnc1)Nc1ccccc1Cl | 5 | 0 | 0 | 1 | 9
O=C(COC(=O)c1cccc(O)c1)Nc1ccc(Cl)cc1C(=O)c1ccccc1 | -23* | nt | nt | nt | 3
COC(=O)[C@H]1N[C@H]2c3ccc(C4=CCCC4)c(=O)n3C[C@H]2[C@@H]1CO | 2 | 0 | -3 | nt | 128*
COC(=O)[C@H]1[C@H](CO)[C@H]2Cn3c(ccc(-c4ccccc4)c3=O)[C@@H]1N2C(=O)c1ccccc1F | -2 | 0 | 1 | 0[16.7 µM] | 5
COc1ccc(-c2ccc3c(c2)CN(C(=O)NC2CCCCC2)Cc2cnnn2-3)cc1 | -6 | 1 | 0 | 24 | 24*
COC(=O)[C@H]1[C@H](CO)[C@H]2Cn3c(ccc(C4=CCCC4)c3=O)[C@@H]1N2CC1CCCC1 | 0 | 1 | nt | nt | 15
COC(=O)C1=C(c2cc3ccccc3s2)C[C@@H]2CC[C@H]1N2C(=O)NCc1ccc(F)cc1 | -20 | 0 | 3 | nt | 0
O=C1NC(=O)N(c2ccc3c(c2)OCO3)C(=O)/C1=C/c1ccc(N2CCCC2)o1 | 14 | nt | nt | nt | 77*
O=C(Cc1ccccc1)N1CC2(C1)[C@@H](c1ccccc1)[C@H](CO)N2Cc1cccc(F)c1 | -5 | nt | nt | nt | nt
CCN1C[C@]2(COC)CC[C@H](OC)[C@@]34C5C[C@H]6C(=O)C5[C@](O)(C[C@H]6OC)[C@@](O)(C(OC)C23)[C@@H]14 (some centres undefined) | nt | nt | -2 | -6 | 44*
COc1cc2c(c(OC)c1OC)-c1ccc(O)c(=O)cc1C(NC(C)=O)CC2 (centres undefined) | 19 | 0 | -1 | 97* | -11
COc1ccc(-n2c(/C=C/c3ccc(O)c(O)c3)nc3ccccc3c2=O)cc1 | -21* | nt | -1 | -3 | -5
COC(=O)C1=C(c2cccc(OCc3ccccc3)c2)C[C@@H]2CC[C@H]1N2C(=O)NCCOc1ccccc1 | 1 | 0 | 1 | -3 | 90*
CN1C(=O)C(=Cc2coc3ccccc3c2=O)C(=O)N(C)C1=O | 25 | 36* | nt | nt | -2
COC(=O)[C@@H]1[C@@H](CO)[C@@H]2Cn3c(ccc(-c4cccc(OC)c4)c3=O)[C@H]1N2CC1CC1 | -3 | 0 | -3 | nt | -1
Cc1cccn2c(=O)c3c(nc12)N1CCCCCC1C1(C3)C(=O)N(C)C(=O)N(C)C1=O (centres undefined) | 16 | 55* | 5 | -3 | -3
c1ccc(Nc2ccc(Nc3ccccc3)cc2)cc1 | -14 | nt | -2 | -9 | 41*
CCOS(C)(=O)=O | 2 | nt | 2 | 3 | 48*
CCOC(=O)[C@]12Cc3ccc(C)cc3[C@H]1N(C1CCCCC1)C(=O)c1cc(OC)ccc12 | -33 | 0 | nt | nt | 55*
CCOC(=O)c1c(C)n(CCN2CCN(C)CC2)c2ccc(OC)cc12 | nt | nt | 5 | 4 | nt
NC(C(=O)O)c1cc(=O)[nH]o1 (centres undefined) | 12 | 84* | 1 | -3 | 2
CC(C)NC(=O)N1C[C@@H]2C(c3ccc(Br)cc3)[C@H](C1)N2CC1CC1 (some centres undefined) | 0 | nt | nt | nt | nt
SMILES | Ecoli rRNA inh | E-sel inducer | Cneo AK release | miR-122 sensor | DENV2 CPE rescue
COC(=O)C1=C(c2cccc(OCc3ccccc3)c2)C[C@@H]2CC[C@H]1N2C(=O)NCCOc1ccccc1Cl | 26 | 0 | 3 | -11 | 3
Clc1cc(Cl)cc(NC2=NCCS2)c1 | -26* | 0 | 2 | 2 | -4
Clc1cccc(Cl)c1NC1=NCCS1 | -3 | 0 | 4 | -3 | -2
O=C(NCc1cccnc1)Nc1ccc([N+](=O)[O-])cc1 | -7 | 0 | -1 | -4 | 36*
O=C(Cc1ccccn1)N1CC2(C1)[C@H](c1ccccc1)[C@@H](CO)N2Cc1ccccn1 | 2 | 0 | nt | nt | 1
O=C1CC(=O)N(Cc2ccccc2)C(=S)N1 | 13 | 0 | 0 | -4 | 23*
CCCN1[C@@H]2c3cccc(=O)n3C[C@H]1[C@H](CO)[C@H]2C(=O)N(C)C | 6 | 0 | -1 | nt | -2
O=c1ccc2cc(OC3O[C@H](CO)[C@@H](O)[C@H](O)[C@H]3O)c(O)cc2o1 (some centres undefined) | nt | 1 | -2 | -1 | 8
O=P(Nc1cccnc1)(Oc1ccccc1Cl)Oc1ccccc1Cl | -33* | -2 | nt | nt | 6
CCCC[N+]12CCC(CC1)C(C(O)(c1ccccc1)c1ccccc1)C2 (centres undefined) | 2 | 53* | nt | nt | -5
O=C(O)[C@@H]1[C@@H](CO)[C@@H]2Cn3c(ccc(-c4ccncc4)c3=O)[C@H]1N2C(=O)C1CC1 | 4 | 0 | nt | nt | nt
C[C@H]1CN([C@@H](C)CO)C(=O)c2c(c3ccccc3n2C)-c2ccccc2CO[C@H]1CN(C)C(=O)Oc1ccccc1 | -4 | 0 | nt | nt | 81*
CCOC(=O)[C@@H]1[C@@H]2NC(=S)N(C)[C@@]1(COCc1ccc(OC)cc1)Oc1ccccc12 | nt | nt | -2 | nt | 2
C[C@H](CO)N1C[C@H](C)[C@@H](CN(C)C(=O)Oc2ccccc2)OCc2ccccc2-c2c(n(C)c3ccccc23)C1=O | -5 | nt | nt | nt | nt
COC(=O)[C@H]1[C@H](CO)[C@H]2Cn3c(ccc(-c4ccc(F)cc4)c3=O)[C@@H]1N2Cc1ccccc1 | -5 | 0 | 2 | -3[16.7 µM] | -6
CCN1[C@@H]2c3ccc(-c4cccc(C(=O)N(C)C)c4)c(=O)n3C[C@H]1[C@H](CO)[C@H]2C(=O)OC | 0 | 0 | -6 | 3[16.7 µM] | -1
O=C(O)[C@@H]1[C@@H](CO)[C@@H]2Cn3c(ccc(-c4cncnc4)c3=O)[C@H]1N2C(=O)NC1CCCC1 | 3 | -2 | 2 | -6[16.7 µM] | 0
O=C(NC1CCCCC1)N1Cc2cc(-c3cccc(F)c3)ccc2-n2nncc2C1 | -8 | 1 | 0 | 10 | 4
COC(=O)C1C(c2ccc(C)cc2)CC2CCC1N2C (centres undefined) | 11 | nt | nt | nt | 28*
